Each molecule was assayed against T1, M-phase inducer phosphatase 1 (Homo sapiens, UniProt P30304) (assay: Inhibition of human Cdc25A phosphatase activity).
T1 sequence (P30304 whole entry): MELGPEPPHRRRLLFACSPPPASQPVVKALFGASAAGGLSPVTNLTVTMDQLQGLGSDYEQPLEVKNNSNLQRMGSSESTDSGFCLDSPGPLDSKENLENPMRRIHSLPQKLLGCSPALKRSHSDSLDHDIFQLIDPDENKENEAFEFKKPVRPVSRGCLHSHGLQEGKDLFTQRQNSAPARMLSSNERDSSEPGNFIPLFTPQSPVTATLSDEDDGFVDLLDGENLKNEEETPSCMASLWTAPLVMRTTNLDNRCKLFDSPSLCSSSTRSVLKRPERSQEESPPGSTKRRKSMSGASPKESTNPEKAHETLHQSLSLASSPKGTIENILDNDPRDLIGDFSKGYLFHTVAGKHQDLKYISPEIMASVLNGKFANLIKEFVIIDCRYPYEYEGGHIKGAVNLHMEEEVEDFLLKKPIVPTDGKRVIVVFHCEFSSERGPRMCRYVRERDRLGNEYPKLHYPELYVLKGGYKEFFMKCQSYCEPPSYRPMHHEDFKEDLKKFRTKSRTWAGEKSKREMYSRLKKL
In short: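 Recombinant human Cdc25A catalytic domain; phosphatase activity measured by dephosphorylation of 40 μM O-methylfluorescein monophosphate in 50 mM Tris–HCl pH 8.0, 100 mM NaCl, 1 mM dithiothreitol. IC50 taken as mean of two–five experiments, with standard deviation reported.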
Molecule CCCCCCCCCCCCN1C(=O)C(=O)c2ccccc21 has an IC50 of 15 µM.
CC(C)CCC[C@@H](C)[C@H]1CCC2/C(=C/C(=O)O)CCC[C@@]21C (stereo not given in full) gave an IC50 of 12 µM.
For O=C(O)/C=C1/C(=O)N(CCCc2ccccc2)c2ccccc21, the IC50 was over 100 µM.
CCCCCCN1C(=O)/C(=C\C(=O)O)c2ccccc21 showed an IC50 of over 100 µM.
Molecule CCCCCCCCCCN1C(=O)/C(=C\C(=O)O)c2ccccc21 has an IC50 of 12 µM.
In the case of CCCCCCCCCCCCN1C(=O)/C(=C\C(=O)O)c2ccccc21, the IC50 is reported as 2.9 µM.
Molecule CCCCCCCCCCCCCCN1C(=O)/C(=C\C(=O)O)c2ccccc21 has an IC50 of 1.7 µM.
Work on CCCCCCCCCCCCN1C(=O)/C(=C/C(=O)OC)c2ccccc21 yielded an IC50 of 37 µM.
Molecule CCCCCCCCCCCCN1C(=O)C(CC(=O)O)c2ccccc21 (stereo not given) has an IC50 of 50 µM.
In the case of CCCCCCCCCCCCN1C(=O)/C(=N/O)c2ccccc21, the IC50 is reported as 33 µM.
With CCOCCOCCOCCN1C(=O)/C(=C/C(=O)O)c2ccccc21 the IC50 was over 100 µM.
For CCCCCCCCCCN1C(=O)/C(=C/C(=O)O)c2ccccc21, the IC50 was 13 µM.
CCCCCCCCCCCCN1C(=O)/C(=C/C(=O)O)c2ccccc21 was tested, and the IC50 was 2.6 µM.
In the case of CCCCCCCCCCCCCCN1C(=O)/C(=C/C(=O)O)c2ccccc21, the IC50 is reported as 2.3 µM.
CCCCCCN1C(=O)/C(=C/C(=O)O)c2ccccc21 was tested, and the IC50 was over 100 µM.
CCCCCCCCCCCCCCCCN1C(=O)/C(=C/C(=O)O)c2ccccc21 showed an IC50 of 1.9 µM.
With CCCCCCCCN1C(=O)/C(=C\C(=O)O)c2ccccc21 the IC50 was 39 µM.
In the case of CCCCCCCCCCCCCCCCN1C(=O)/C(=C\C(=O)O)c2ccccc21, the IC50 is reported as 1.6 µM.
Molecule CCCCCCCCCCCCn1cc(CC(=O)O)c2ccccc21 has an IC50 of 8 µM.
Work on CCCCCCCCN1C(=O)/C(=C/C(=O)O)c2ccccc21 yielded an IC50 of 78 µM.
